Assay results from ChEMBL document CHEMBL1152279 (J Med Chem, 2008).

Experiments:
Histamine H2 receptor = Histamine H2 receptor (Cavia porcellus, UniProt P47747); experiment: Agonist activity at histamine H2 receptor in guinea pig spontaneously beating right atrium assessed as positive chronotropic activity; format: functional, tissue-based, Cardiac atrium
Histamine H1 receptor = Histamine H1 receptor (Cavia porcellus, UniProt P31389); experiment: Antagonist activity at histamine H1 receptor in guinea pig ileum assessed as inhibition of histamine-induced […]; format: functional, tissue-based; settings: read-out: pA2 (converted)
[1] = molecular target: Histamine H2 receptor (Cavia porcellus) (UniProt P47747); experiment: Agonist activity at histamine H2 receptor in guinea pig spontaneously beating right atrium assessed as positive chronotropic activity relative to histamine; format: functional, tissue-based; settings: Cardiac atrium
[2] = molecular target: Histamine H1 receptor (Homo sapiens) (UniProt P35367); experiment: Antagonist activity at histamine H1 receptor in human U373 MG cells assessed as inhibition of histamine-induced intracellular calcium level preincubated for 15 mins prior to histamine challenge; format: functional, cell-based; settings: U-373MG ATCC
In short: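 U373-MG human cells expressing H1R, calcium assay. […] KB was derived from IC50 by the Cheng-Prusoff equation. Values are the mean of two experiments.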

Sequence of Histamine H2 receptor (P47747 whole entry): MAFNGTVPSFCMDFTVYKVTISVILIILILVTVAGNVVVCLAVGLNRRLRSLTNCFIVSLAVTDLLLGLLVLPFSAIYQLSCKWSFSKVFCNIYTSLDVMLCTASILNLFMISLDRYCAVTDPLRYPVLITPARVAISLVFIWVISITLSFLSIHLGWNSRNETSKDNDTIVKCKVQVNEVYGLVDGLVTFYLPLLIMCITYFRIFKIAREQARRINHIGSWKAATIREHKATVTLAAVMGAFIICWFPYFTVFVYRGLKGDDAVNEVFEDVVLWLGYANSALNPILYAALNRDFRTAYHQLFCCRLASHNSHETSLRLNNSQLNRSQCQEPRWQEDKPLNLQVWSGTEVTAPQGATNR
Sequence of Histamine H2 receptor (Cavia porcellus) (P47747 whole entry): as above
Sequence of Histamine H1 receptor (Homo sapiens) (P35367 whole entry): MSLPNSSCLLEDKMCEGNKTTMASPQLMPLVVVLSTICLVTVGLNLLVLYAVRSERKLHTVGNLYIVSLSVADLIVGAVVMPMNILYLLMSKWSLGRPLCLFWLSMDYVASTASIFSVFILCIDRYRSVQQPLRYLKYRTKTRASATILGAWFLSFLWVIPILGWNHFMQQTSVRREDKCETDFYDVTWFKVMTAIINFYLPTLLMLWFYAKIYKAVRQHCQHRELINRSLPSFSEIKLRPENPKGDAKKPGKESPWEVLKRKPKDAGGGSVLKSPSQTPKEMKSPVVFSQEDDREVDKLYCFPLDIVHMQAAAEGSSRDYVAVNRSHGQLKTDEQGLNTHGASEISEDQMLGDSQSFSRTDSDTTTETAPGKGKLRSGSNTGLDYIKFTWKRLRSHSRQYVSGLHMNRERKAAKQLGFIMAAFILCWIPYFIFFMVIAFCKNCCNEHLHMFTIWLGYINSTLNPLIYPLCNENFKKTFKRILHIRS
Sequence of Histamine H1 receptor (P31389 whole entry): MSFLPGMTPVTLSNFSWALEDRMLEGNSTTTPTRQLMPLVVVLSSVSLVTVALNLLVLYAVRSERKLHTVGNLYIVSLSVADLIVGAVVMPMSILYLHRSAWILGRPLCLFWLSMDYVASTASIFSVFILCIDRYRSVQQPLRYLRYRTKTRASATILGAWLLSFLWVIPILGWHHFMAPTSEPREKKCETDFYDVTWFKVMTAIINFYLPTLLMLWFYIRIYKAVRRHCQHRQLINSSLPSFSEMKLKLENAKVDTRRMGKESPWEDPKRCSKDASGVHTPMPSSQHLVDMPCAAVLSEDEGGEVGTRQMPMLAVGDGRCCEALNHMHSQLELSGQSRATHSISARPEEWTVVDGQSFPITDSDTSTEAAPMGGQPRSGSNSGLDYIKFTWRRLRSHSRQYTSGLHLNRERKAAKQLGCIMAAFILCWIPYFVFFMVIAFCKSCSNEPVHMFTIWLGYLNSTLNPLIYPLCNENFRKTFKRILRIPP

Row | Compound | EC50 (Histamine H2 receptor) [µM] | Kb (Histamine H1 receptor) [µM] | Activity [1] [%] | Emax [1] [%] | Kb [2] [µM]
1 | CC(CC(=O)NC(N)=NCCCc1cnc[nH]1)c1nccs1 (stereo not given) | 0.0389 |  |  |  | 
2 | NC(=NCCCc1cnc[nH]1)NC(=O)C1CCCCC1 | 0.0479 | 5.13 |  |  | 
3 | NC(=NCCCc1cnc[nH]1)NC(=O)CC(c1ccc(F)c(F)c1)c1ncc[nH]1 (stereo not given) | 0.0977 |  |  |  | 
4 | NC(=NCCCc1cnc[nH]1)NC(=O)CC(c1ccc(Cl)cc1)c1ccc(Cl)cc1 | 0.309 |  |  |  | 
5 | CC(C(=O)NC(N)=NCCCc1cnc[nH]1)C1CCCCC1 (stereo not given) | 0.138 | 2.34 |  |  | 
6 | NC(=NCCCc1cnc[nH]1)NC(=O)CC1CCCCC1 | 0.1 | 2.45 |  |  | 
7 | Cc1nc[nH]c1CSCC(=O)NC(N)=NCCCc1cnc[nH]1 | 0.0309 | 4.27 |  |  | 
8 | N=C(NCCCc1c[nH]cn1)NC(=O)Cc1ccccc1 |  |  | 546 | 97 | 2.8
9 | NC(=NCCCc1cnc[nH]1)NC(=O)CC(c1ccc(F)cc1)c1ccccn1 (stereo not given) | 0.0339 | 3.72 |  |  | 
10 | NC(=NCCC(c1ccc(F)cc1)c1ccccn1)NCCCc1cnc[nH]1 (stereo not given) [ARPROMIDINE] | 0.00977 |  |  |  | 
11 | NC(=NCCCc1cnc[nH]1)NC(=O)Cc1ccccc1 | 0.182 | 0.575 |  |  | 
12 | NC(=NCCCc1cnc[nH]1)NC(=O)CC(c1ccc(Br)cc1)c1ccc(Br)cc1 | 0.776 |  |  |  | 
13 | CC(CC(=O)NC(N)=NCCCc1cnc[nH]1)C1CCCCC1 (stereo not given) | 0.0676 | 2.19 |  |  | 
14 | NC(=NCCCc1cnc[nH]1)NC(=O)CCC1CCCCC1 | 0.0617 | 6.17 |  |  | 

The remaining lines, values ahead:

Row | EC50 (Histamine H2 receptor) [µM] | Kb (Histamine H1 receptor) [µM] | Activity [1] [%] | Emax [1] [%] | Kb [2] [µM] | Compound
15 |  |  | 2590 | 91 | 11.1 | CC(CC(=O)NC(=N)NCCCc1c[nH]cn1)c1nccs1 (stereo not given)
16 | 0.038 |  | 2610 | 98 | 7.4 | CC(CC(=O)NC(=N)NCCCc1c[nH]cn1)c1ccccn1 (stereo not given)
17 | 0.0537 |  |  |  |  | NC(=NCCCc1cnc[nH]1)NC(=O)CC(c1ccccc1)c1ccc(F)c(F)c1 (stereo not given)
18 |  |  | 2930 | 100 | 5.2 | N=C(NCCCc1c[nH]cn1)NC(=O)CC(c1ccc(F)cc1)c1ccccn1 (stereo not given)
19 |  |  | 1030 | 100 | 6.2 | N=C(NCCCc1c[nH]cn1)NC(=O)CC(c1ccc(F)c(F)c1)c1ncc[nH]1 (stereo not given)
20 | 0.398 |  | 251 | 54 | 2.9 | N=C(NCCCc1c[nH]cn1)NC(=O)CC(c1ccc(F)c(F)c1)c1nccn1Cc1ccccc1 (stereo not given)
21 |  |  | 130 | 60 |  | N=C(NCCCc1c[nH]cn1)NC(=O)CC(c1ccc(Br)cc1)c1ccc(Br)cc1
22 |  |  | 729 | 86 | 8.8 | CC(C(=O)NC(=N)NCCCc1c[nH]cn1)C1CCCCC1 (stereo not given)
23 |  |  | 1000 | 95 | 4.3 | N=C(NCCCc1c[nH]cn1)NC(=O)CC1CCCCC1
24 | 1.05 |  |  |  |  | NC(=NCCCc1cnc[nH]1)NC(=O)C(c1ccccc1)c1ccccc1
25 |  |  | 1470 | 101 | 0.14 | CC(CC(=O)NC(=N)NCCCc1c[nH]cn1)C1CCCCC1 (stereo not given)
26 |  |  | 1610 | 98 | 1.6 | N=C(NCCCc1c[nH]cn1)NC(=O)CCC1CCCCC1
27 |  |  | 10200 | 100 |  | N=C(NCCCc1c[nH]cn1)NCCC(c1ccc(F)cc1)c1ccccn1 (stereo not given)
28 |  |  | 2090 | 102 | 6 | N=C(NCCCc1c[nH]cn1)NC(=O)C1CCCCC1
29 |  |  | 3200 | 101 | 8.5 | Cc1[nH]cnc1CSCC(=O)NC(=N)NCCCc1c[nH]cn1
30 |  |  | 320 | 60 |  | N=C(NCCCc1c[nH]cn1)NC(=O)CC(c1ccc(Cl)cc1)c1ccc(Cl)cc1
31 |  |  | 28 | 88 | 8.8 | CC(C(=O)NC(=N)NCCCc1c[nH]cn1)c1ccccc1 (stereo not given)
32 | 3.63 | > 10 |  |  |  | CC(C(=O)NC(N)=NCCCc1cnc[nH]1)c1ccccc1 (stereo not given)
33 |  |  | 95 | 69 | 4 | N=C(NCCCc1c[nH]cn1)NC(=O)C(c1ccccc1)c1ccccc1
